Test results from ChEMBL document CHEMBL1129267, “Aryl 1-but-3-ynyl-4-phenyl-1,2,3,6-tetrahydropyridines as potential antipsychotic agents: synthesis and structure-activity relationships” (J Med Chem, 1996).

Experiments:
D(2) dopamine receptor [1] = biological target: T1, D(2) dopamine receptor (Rattus norvegicus, UniProt P61169); experiment: Binding affinity at Dopamine receptor D2 in rat striatal membrane by [3H]spiperone displacement.; format: cell membranes, Striatum
In short: (§1)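 Rat striatal membranes; [³H]spiperone 0.2 nM final; nonspecific binding defined with (+)-butaclamol 1.0 µM final. Four to six concentrations, each run in triplicate; Ki obtained by nonlinear regression analysis.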

D(2) dopamine receptor [2] = biological target: T2, D(2) dopamine receptor (Homo sapiens, UniProt P14416); experiment: […] Dopamine receptor D2 mitogenesis measured as [3H]thymidine incorporation in CHO p-5 cells expressing human D2 receptors
T2 sequence (P14416 whole entry): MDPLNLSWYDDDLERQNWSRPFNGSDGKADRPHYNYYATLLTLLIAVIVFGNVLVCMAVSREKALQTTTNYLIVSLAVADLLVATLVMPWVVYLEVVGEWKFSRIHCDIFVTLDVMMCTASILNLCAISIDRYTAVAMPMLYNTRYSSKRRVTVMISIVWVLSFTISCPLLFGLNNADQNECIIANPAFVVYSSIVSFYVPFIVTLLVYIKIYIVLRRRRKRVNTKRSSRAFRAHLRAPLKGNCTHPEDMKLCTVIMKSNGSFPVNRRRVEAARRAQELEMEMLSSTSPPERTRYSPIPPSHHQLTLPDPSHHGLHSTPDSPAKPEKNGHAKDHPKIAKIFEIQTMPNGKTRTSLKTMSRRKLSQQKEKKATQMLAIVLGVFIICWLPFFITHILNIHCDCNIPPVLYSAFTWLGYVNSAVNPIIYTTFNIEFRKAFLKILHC
In short: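 CHO p-5 cells transfected with human D2L are grown 2 days at 37 °C in medium with 10% calf serum, rinsed, and switched to serum-free medium plus compound in water. After 16-17 h, [³H]thymidine (1 µCi/well) is added for 4 h; cells are harvested onto filters and counted.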

D(1A) dopamine receptor [3] = biological target: T3, D(1A) dopamine receptor (Rattus norvegicus, UniProt P18901); format: cell membranes, Brain, Membrane
T3 sequence (P18901 whole entry): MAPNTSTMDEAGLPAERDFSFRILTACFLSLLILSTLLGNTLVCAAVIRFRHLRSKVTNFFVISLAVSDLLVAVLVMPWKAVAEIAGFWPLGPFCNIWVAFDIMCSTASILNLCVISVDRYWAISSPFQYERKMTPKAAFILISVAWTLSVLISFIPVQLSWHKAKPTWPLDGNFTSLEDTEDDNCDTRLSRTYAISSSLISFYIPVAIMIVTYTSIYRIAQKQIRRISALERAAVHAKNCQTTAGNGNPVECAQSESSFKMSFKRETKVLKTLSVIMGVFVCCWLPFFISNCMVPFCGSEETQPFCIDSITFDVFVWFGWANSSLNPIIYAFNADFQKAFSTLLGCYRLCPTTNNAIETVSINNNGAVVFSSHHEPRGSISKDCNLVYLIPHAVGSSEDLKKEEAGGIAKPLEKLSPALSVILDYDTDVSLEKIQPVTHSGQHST

D(3) dopamine receptor = D(3) dopamine receptor (Homo sapiens, UniProt P35462); experiment: Binding affinity against human Dopamine receptor D3 in CHO-K1 cells using [3H]spiperone as radioligand; format: cell-based
Sequence of D(3) dopamine receptor (P35462 whole entry): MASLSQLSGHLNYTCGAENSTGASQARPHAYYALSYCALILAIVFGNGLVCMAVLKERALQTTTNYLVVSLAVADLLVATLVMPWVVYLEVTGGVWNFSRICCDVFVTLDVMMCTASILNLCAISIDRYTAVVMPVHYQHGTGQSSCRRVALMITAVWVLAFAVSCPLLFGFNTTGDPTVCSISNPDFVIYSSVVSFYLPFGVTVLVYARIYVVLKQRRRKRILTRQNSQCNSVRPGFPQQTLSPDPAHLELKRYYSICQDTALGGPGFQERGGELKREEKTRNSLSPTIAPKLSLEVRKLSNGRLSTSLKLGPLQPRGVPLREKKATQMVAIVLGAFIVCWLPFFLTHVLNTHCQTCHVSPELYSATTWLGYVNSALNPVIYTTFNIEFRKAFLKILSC

D(2) dopamine receptor [4] = biological target: T1, D(2) dopamine receptor; experiment: Binding affinity against Dopamine receptor D2 in CHO-K1 cells using radioligand [3H]NPA binding assay; format: cell-based
Monkey = experiment: Compound was tested for inhibition of conditioned avoidance after administering perorally(po) in squirrel monkeys; format: functional; conditions: Cebidae, in Saimiri
Rattus norvegicus [5] = experiment: In vivo inhibition of locomotor activity in the rat following p.o. administration.; format: functional; conditions: po
Rattus norvegicus [6] = experiment: Percent decrease of the firing rate of rat substantia nigra DA neurons at a dose of 2.5 mg/kg ip; format: functional; conditions: route intraperitoneal
[7] = biological target: T4, 5-hydroxytryptamine receptor 1A (Rattus norvegicus, UniProt P19327); experiment: Binding affinity against serotonin 5-hydroxytryptamine 1A receptor using radioligand [3H]8-OH-DPAT binding assay
T4 sequence (P19327 whole entry): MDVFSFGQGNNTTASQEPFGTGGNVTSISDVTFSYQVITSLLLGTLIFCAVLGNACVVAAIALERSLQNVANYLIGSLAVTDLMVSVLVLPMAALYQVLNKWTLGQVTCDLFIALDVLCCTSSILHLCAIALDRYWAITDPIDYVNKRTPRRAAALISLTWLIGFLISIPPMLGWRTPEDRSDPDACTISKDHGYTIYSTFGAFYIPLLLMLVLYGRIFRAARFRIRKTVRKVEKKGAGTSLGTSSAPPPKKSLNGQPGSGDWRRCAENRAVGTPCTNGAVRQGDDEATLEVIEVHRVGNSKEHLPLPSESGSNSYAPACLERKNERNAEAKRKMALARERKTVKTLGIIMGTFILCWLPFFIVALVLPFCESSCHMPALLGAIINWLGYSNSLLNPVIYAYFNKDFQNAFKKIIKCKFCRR
In short: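 Rat hippocampal membranes labelled with [³H]-8-OH-DPAT (0.4 nM final); nonspecific binding with 8-OH-DPAT (1 µM).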

Mus musculus [8] = experiment: (§2) Compound was tested for the inhibition of locomotor activity (LMA)by administering Intraperitoneally in mouse.; format: functional; conditions: ip
D(4) dopamine receptor = biological target: T5, D(4) dopamine receptor (Homo sapiens, UniProt P21917); experiment: Binding affinity against human Dopamine receptor D4 in CHO-K1 cells using [3H]spiperone as radioligand; format: cell-based
T5 sequence (P21917 whole entry): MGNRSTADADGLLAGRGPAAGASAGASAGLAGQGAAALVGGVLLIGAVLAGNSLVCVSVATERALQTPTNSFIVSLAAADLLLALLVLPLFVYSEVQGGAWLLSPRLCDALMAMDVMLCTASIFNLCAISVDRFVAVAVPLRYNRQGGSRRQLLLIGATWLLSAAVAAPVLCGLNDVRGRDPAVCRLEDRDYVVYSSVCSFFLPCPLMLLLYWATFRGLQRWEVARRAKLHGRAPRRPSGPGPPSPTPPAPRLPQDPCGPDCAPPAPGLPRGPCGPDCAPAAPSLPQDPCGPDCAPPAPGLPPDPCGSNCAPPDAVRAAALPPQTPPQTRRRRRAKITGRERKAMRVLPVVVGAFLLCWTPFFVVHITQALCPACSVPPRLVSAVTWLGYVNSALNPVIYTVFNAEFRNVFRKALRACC
In short: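 Human D4.2 receptor expressed in CHO K1 cells; [³H]spiperone 0.2 nM final; nonspecific binding defined with haloperidol 1.0 µM final.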

D(2) dopamine receptor [9] = biological target: T1, D(2) dopamine receptor; experiment: Compound was evaluated for their affinity against dopamine receptor D2 by displacing [3H]-spiperone in rat striatal membrane; format: cell membranes, Striatum; in short: as §1
Rattus norvegicus [10] = experiment: Compound was tested for the inhibition of locomotor activity (LMA)by administering orally in rat; format: functional; conditions: po
In short: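 Rats dosed orally 1 h before a 30 min test in darkened cylindrical photobeam chambers. Percent inhibition of locomotor activity relative to vehicle-treated animals; ED50 derived from three to six doses, n = 6-18 animals/dose.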

[11] = biological target: T6, Adrenergic receptor alpha-1 (Rattus norvegicus, UniProt P15823+P23944+P43140); experiment: Binding affinity against Alpha-1 adrenergic receptor using radioligand [3H]prazosin binding assay.; format: protein assay
T6 sequence (P15823 whole entry): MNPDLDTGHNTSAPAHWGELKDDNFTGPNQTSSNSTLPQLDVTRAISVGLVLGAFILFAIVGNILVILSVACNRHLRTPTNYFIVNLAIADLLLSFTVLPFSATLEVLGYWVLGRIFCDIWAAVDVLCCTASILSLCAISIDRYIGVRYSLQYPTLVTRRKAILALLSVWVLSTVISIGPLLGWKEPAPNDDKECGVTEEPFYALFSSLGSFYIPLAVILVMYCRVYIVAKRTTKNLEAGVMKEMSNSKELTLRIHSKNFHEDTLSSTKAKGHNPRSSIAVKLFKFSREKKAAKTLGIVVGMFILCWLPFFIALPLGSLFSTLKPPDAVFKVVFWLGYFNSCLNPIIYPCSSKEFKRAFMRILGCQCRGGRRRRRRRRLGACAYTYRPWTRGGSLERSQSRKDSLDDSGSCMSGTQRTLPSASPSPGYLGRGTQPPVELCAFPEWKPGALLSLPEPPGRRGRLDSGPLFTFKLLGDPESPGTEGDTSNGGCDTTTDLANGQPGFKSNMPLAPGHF
T6 sequence (P23944 whole entry): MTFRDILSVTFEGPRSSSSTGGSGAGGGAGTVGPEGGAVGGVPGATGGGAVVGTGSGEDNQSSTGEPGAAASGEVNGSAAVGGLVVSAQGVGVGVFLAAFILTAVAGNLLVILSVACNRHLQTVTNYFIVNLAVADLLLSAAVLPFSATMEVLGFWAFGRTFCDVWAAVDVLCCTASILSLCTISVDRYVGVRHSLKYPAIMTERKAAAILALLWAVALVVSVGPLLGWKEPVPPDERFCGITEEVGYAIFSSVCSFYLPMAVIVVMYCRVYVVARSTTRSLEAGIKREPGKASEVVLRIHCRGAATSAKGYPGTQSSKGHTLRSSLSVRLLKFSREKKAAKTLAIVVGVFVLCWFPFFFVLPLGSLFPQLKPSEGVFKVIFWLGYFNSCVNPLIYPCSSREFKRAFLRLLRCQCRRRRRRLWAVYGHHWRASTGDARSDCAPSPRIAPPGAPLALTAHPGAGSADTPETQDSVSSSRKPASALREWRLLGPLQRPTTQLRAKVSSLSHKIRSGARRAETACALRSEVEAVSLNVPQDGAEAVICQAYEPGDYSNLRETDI
T6 sequence (P43140 whole entry): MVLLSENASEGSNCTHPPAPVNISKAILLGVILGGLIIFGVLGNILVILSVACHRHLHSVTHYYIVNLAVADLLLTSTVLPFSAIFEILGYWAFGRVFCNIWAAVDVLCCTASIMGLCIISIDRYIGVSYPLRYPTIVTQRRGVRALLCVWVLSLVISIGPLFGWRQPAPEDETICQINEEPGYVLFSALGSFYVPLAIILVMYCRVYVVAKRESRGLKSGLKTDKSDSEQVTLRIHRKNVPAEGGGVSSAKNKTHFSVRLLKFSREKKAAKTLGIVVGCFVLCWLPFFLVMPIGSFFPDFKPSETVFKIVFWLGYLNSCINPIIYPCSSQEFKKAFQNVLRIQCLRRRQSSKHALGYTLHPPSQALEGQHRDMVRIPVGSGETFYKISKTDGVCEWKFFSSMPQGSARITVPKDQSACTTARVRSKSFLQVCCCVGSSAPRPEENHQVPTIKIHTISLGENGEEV
In short: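 Inhibition of [³H]prazosin (0.1 nM final) binding in rat cortex membranes; phentolamine (10 µM final) defines nonspecific binding.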

Rattus norvegicus [12] = experiment: Percent reversal of the increase on DOPA levels in the striatum of GBL-treated rats at a dose of 10 mg/kg ip; format: functional; conditions: route intraperitoneal
Mus musculus [13] = experiment: as §2; format: functional; conditions: ip; remark: listed apart in the source
In short: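 Mice dosed ip, then tested immediately for 1 h in darkened cylindrical photobeam chambers. Percent inhibition of locomotor activity relative to vehicle-treated animals; ED50 derived from three to six doses, n = 6-18 animals/dose.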

D(1A) dopamine receptor [14] = biological target: T3, D(1A) dopamine receptor; experiment: Binding affinity against dopamine receptor D1 using radioligand ([3H]-SCH 23390) binding assay
D(2) dopamine receptor [15] = biological target: T2, D(2) dopamine receptor; experiment: Compound was evaluated […] for Dopamine receptor D2 mitogenesis. [3H]thymidine incorporation in CHO p-5 cells expressing human D2 receptors.; format: organism-based
In short: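 CHO p-5 cells transfected with human D2L receptor are grown 2 days at 37 °C in medium with 10% calf serum, then rinsed and put in serum-free medium. Compound (in water) is added for 16-17 h, then [³H]thymidine (1 µCi/well) for 4 h. Cells are harvested and counted. Maximal effect is given as % of quinpirole (100%).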

T1 sequence (P61169 whole entry): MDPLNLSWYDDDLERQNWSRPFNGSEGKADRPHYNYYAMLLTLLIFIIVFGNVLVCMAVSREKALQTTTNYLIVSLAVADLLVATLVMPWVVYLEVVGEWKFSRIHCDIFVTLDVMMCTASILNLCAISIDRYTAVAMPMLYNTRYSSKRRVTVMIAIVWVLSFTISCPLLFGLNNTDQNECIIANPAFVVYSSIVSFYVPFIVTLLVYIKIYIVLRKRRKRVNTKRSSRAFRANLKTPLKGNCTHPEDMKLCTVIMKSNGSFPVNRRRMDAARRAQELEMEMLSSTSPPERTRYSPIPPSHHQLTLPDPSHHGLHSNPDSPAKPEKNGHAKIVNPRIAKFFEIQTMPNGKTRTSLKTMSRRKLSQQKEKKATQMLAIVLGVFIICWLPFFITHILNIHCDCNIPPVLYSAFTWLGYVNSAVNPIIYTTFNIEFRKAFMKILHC

With Nc1ccc(C#CCCN2CC=C(c3ccccc3)CC2)cn1 the Ki (D(2) dopamine receptor [1]) was 33 nM, the EC50 (D(2) dopamine receptor [2]) was 0.5 nM and the Ki (D(1A) dopamine receptor [3]) was > 10 µM. The Ki (D(3) dopamine receptor) was 7 nM, the Ki (D(2) dopamine receptor [4]) was 19 nM and the ED50 (Monkey) was 2.8 mg/kg. It also gave an ED50 (Rattus norvegicus [5]) of 2.5 mg/kg, a Decrease (Rattus norvegicus [6]) of 63% and a Ki [7] of 632 nM. It also gave an ED50 (Mus musculus [8]) of 0.06 mg/kg and a Ki (D(4) dopamine receptor) of 278 nM.

With Oc1ccc(C#CCCN2CC=C(c3ccccc3)CC2)cc1 the Ki (D(2) dopamine receptor [9]) was 54 nM, the ED50 (Mus musculus [8]) was 1.5 mg/kg and the ED50 (Rattus norvegicus [10]) was > 30 mg/kg.

For C(#Cc1cnc2ccccc2c1)CCCN1CC=C(c2ccccc2)CC1, the ED50 (Rattus norvegicus [5]) was 18.6 mg/kg.

Molecule Nc1ccc(C#CCCN2CC=C(c3ccccc3)CC2)nc1 has a Ki [11] of 57.5 nM, a Ki (D(2) dopamine receptor [1]) of 63 nM and an EC50 (D(2) dopamine receptor [2]) of 1.3 nM. The Ki (D(1A) dopamine receptor [3]) was > 10 µM, the Ki (D(3) dopamine receptor) was 2.6 nM and the Ki (D(2) dopamine receptor [4]) was 1.9 nM. The ED50 (Monkey) was 0.43 mg/kg, the ED50 (Rattus norvegicus [5]) was 1.7 mg/kg and the Decrease (Rattus norvegicus [6]) was 100%. The Ki [7] was 69 nM and the Ki (D(4) dopamine receptor) was 371 nM.

Oc1ccc2[nH]cc(CCCCN3CC=C(c4ccccc4)CC3)c2c1 [ROXINDOLE] gave a Ki (D(2) dopamine receptor [1]) of 9.1 nM, a Ki (D(3) dopamine receptor) of 0.4 nM and an ED50 (Rattus norvegicus [5]) of 12.8 mg/kg. For the same molecule, the Decrease (Rattus norvegicus [6]) was 100%, the Decrease (Rattus norvegicus [12]) was 64% and the ED50 (Mus musculus [8]) was 0.2 mg/kg. The Ki (D(4) dopamine receptor) was 24 nM.

Work on C(#Cc1cccnc1)CCN1CC=C(c2ccccc2)CC1 yielded a Ki [11] of 14.1 nM, a Ki (D(2) dopamine receptor [1]) of 37 nM and an EC50 (D(2) dopamine receptor [2]) of 1.7 nM. It also gave a Ki (D(1A) dopamine receptor [3]) of 5 µM, a Ki (D(3) dopamine receptor) of 20 nM and a Ki (D(2) dopamine receptor [4]) of 3.3 nM. For the same molecule, the ED50 (Monkey) was 10.1 mg/kg, the ED50 (Rattus norvegicus [5]) was 1.4 mg/kg and the Decrease (Rattus norvegicus [6]) was 100%. The Ki [7] was 555 nM and the Ki (D(4) dopamine receptor) was 681 nM.

C(#Cc1cccnc1)CCN1CC=C(c2cccs2)CC1 was tested, and the Ki (D(2) dopamine receptor [1]) was 255 nM, the ED50 (Mus musculus [13]) was 0.86 mg/kg and the ED50 (Rattus norvegicus [5]) was 5 mg/kg.

Molecule C(#Cc1ccc2[nH]ccc2c1)CCN1CC=C(c2ccccc2)CC1 has a Ki (D(2) dopamine receptor [1]) of 193 nM, an ED50 (Rattus norvegicus [5]) of 5.2 mg/kg and an ED50 (Mus musculus [8]) of 1.2 mg/kg.

In the case of Nc1ccccc1C#CCCN1CC=C(c2ccccc2)CC1, the Ki (D(2) dopamine receptor [9]) is reported as 183 nM, the ED50 (Mus musculus [13]) is reported as 1.6 mg/kg and the ED50 (Rattus norvegicus [5]) is reported as 23.9 mg/kg.

In the case of C(#Cc1cccnc1)CCCN1CC=C(c2ccccc2)CC1, the Ki (D(2) dopamine receptor [1]) is reported as 56 nM and the ED50 (Rattus norvegicus [5]) is reported as 4.3 mg/kg.

C(#Cc1cnc2ccccc2c1)CN1CC=C(c2ccccc2)CC1 was tested, and the Ki (D(2) dopamine receptor [1]) was > 10000 nM and the ED50 (Mus musculus [13]) was > 30 mg/kg.

With Nc1ccc(C#CCCN2CC=C(c3ccccc3)CC2)cc1 the Ki [11] was 34.5 nM, the Ki (D(2) dopamine receptor [9]) was 48 nM and the Ki (D(1A) dopamine receptor [14]) was > 10 µM. The Max effect (D(2) dopamine receptor [15]) was 49%, the Ki (D(2) dopamine receptor [4]) was 0.67 nM and the ED50 (Monkey) was 3.8 mg/kg. For the same molecule, the Decrease (Rattus norvegicus [6]) was 81%, the Ki [7] was > 10000 nM and the ED50 (Rattus norvegicus [10]) was 2.7 mg/kg. For the same molecule, the Ki (D(4) dopamine receptor) was 228 nM.
